Results published in ChEMBL document CHEMBL3351997, “Synthesis of novel tylophorine derivatives and evaluation of their anti-inflammatory activity” (ACS Med Chem Lett, 2014).

What was measured:
[1] = Solubility of the compound in water; assay type: physicochemical; settings: buffer
RAW264.7 [2] = test: Antiinflammatory activity against mouse RAW264.7 cells assessed as inhibition of LPS-induced TNFalpha production after 6 hrs by ELISA; assay type: functional, cell-based; settings: RAW264.7, 6 h
RAW264.7 [3] = test: Cytotoxicity against mouse RAW264.7 cells after 48 hrs by MTT assay; assay type: cell-based; settings: RAW264.7, 48 h
Procedure, shortened: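 Raw 264.7 murine macrophages were cultured with a range of compound concentrations for 48 h, with vehicle-treated cells as control. The 50% cytotoxic concentration (CC50) was determined, with values representative of three experiments.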

RAW264.7 [4] = test: Cytotoxicity against mouse RAW264.7 cells assessed as cell death at 1 uM after 48 hrs by MTT assay; assay type: cell-based; settings: raw264.7, 48 h
[5] = Antiinflammatory activity against BALB/c mouse splenocytes assessed as inhibition of LPS-induced TNFalpha production after 4 hrs by ELISA; assay type: functional, cell-based; settings: Splenocyte
Procedure, shortened: (§1)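 Splenocytes from BALB/c mice were cultured with LPS (100 ng/mL) plus compound for 4 h or 24 h. TNF-α in the supernatants was measured by ELISA. Values are mean ± SD of at least three independent experiments, each run in duplicate.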

T-cell [6] = test: Induction of Foxp3 expression in B6 Foxp3-GFP mouse CD4-positive T cells assessed as increase in iTregs at 100 nM after 3 days by flow cytometry; assay type: functional
Procedure, shortened: (§2)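 Naive CD4+ T cells were sorted from B6 Foxp3-GFP reporter mice and cultured with compound plus TGF-β (5 ng/mL) for 3 days. Harvested cells were read by flow cytometry as the percentage of GFP+ (Foxp3+) iTregs. Values are mean ± SD of at least three independent experiments, each run in duplicate.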

[7] = Solubility of the compound in DMSO; assay type: physicochemical
T-cell [8] = test: Induction of Foxp3 expression in B6 Foxp3-GFP mouse CD4-positive T cells at 100 nM after 3 days by flow cytometry in presence of 5 ng/ml TGF-beta (reference value: 37.15 %); assay type: functional; procedure, shortened: as §2
[9] = Antiinflammatory activity against BALB/c mouse splenocytes assessed as inhibition of LPS-induced TNFalpha production after 24 hrs by ELISA; assay type: functional, cell-based; settings: Splenocyte; procedure, shortened: as §1
T-cell [10] = test: Inhibition of Foxp3 expression in B6 Foxp3-GFP mouse CD4-positive T cells assessed as iTregs at 100 nM after 3 days by flow cytometry; assay type: functional; settings: for inhibition at 0.1 µM: Mus musculus, T-cell, 72 h; procedure, shortened: as §2
T-cell [11] = test: Induction of Foxp3 expression in B6 Foxp3-GFP mouse CD4-positive T cells assessed as increase in iTregs at 1 uM after 3 days by flow cytometry; assay type: functional; procedure, shortened: as §2
T-cell [12] = test: Induction of Foxp3 expression in B6 Foxp3-GFP mouse CD4-positive T cells at 1 nM after 3 days by flow cytometry in presence of 5 ng/ml TGF-beta; assay type: functional; procedure, shortened: as §2
T-cell [13] = test: Induction of Foxp3 expression in B6 Foxp3-GFP mouse CD4-positive T cells at 1 nM after 3 days by flow cytometry in presence of 5 ng/ml TGF-beta (reference value: 37.15 %); assay type: functional; procedure, shortened: as §2
T-cell [14] = test: Induction of Foxp3 expression in B6 Foxp3-GFP mouse CD4-positive T cells at 1 uM after 3 days by flow cytometry in presence of 5 ng/ml TGF-beta (reference value: 37.15 %); assay type: functional; procedure, shortened: as §2
T-cell [15] = test: Induction of Foxp3 expression in B6 Foxp3-GFP mouse CD4-positive T cells at 10 nM after 3 days by flow cytometry in presence of 5 ng/ml TGF-beta (reference value: 37.15 %); assay type: functional; procedure, shortened: as §2

With `COc1cc2c3c(c4cc(OC)c(OC)cc4c2cc1OC)CN1CCCC1C3.O=C(O)CC(O)C(=O)O` (centres undefined) [TYLOPHORINE 2-HYDROXYSUCCINIC ACID SALT] the solubility [1] was “soluble”.

With `COc1cc2c3c(c4cc(OC)c(OC)cc4c2cc1OC)[C@H](O)[C@@H]1CCCN1C3` the IC50 (RAW264.7 [2]) was 0.036 µM, the IC50 (RAW264.7 [3]) was 0.053 µM and the Activity (RAW264.7 [4]) was “Toxic”. For the same molecule, the IC50 [5] was 0.02 µM, the Activity (T-cell [6]) was 39% and the solubility [7] was “soluble”. The Activity (T-cell [8]) was 40% and the IC50 [9] was 0.097 µM.

For `COc1cc2c3c(c4cc(OC)c(OC)cc4c2cc1OC)CN1CCCC1C3` (racemic) [(+/-)-TYLOPHORINE], the “inhibition (INH)” value (T-cell [10]) was 34%.

`COC(=O)[C@@H]1CCCN1C(=O)c1cc2cc(OC)c(OC)cc2c2cc(OC)c(OC)cc12` showed an IC50 (RAW264.7 [2]) of 217 µM, an Activity (T-cell [11]) of 5% and an IC50 (RAW264.7 [3]) of 320 µM. The IC50 [5] was 211 µM and the IC50 [9] was 363 µM.

In the case of `COC(=O)C1CCCCN1C(=O)c1cc2cc(OC)c(OC)cc2c2cc(OC)c(OC)cc12` (centres undefined), the IC50 (RAW264.7 [2]) is reported as 227 µM, the Activity (T-cell [11]) is reported as 7% and the IC50 (RAW264.7 [3]) is reported as 116 µM. The IC50 [5] was 301 µM and the IC50 [9] was 329 µM.

In the case of `COc1cc2c3c(c4cc(OC)c(OC)cc4c2cc1OC)CN1CCCC1C3.O=C(O)c1ccccc1O` (centres undefined) [TYLOPHORINE SALICYLIC ACID SALT], the “inhibition (INH)” value (T-cell [10]) is reported as 4%.

With `COc1cc2cc(CN3CCCCC3C(=O)O)c3cc(OC)c(OC)cc3c2cc1OC` (centres undefined) the IC50 (RAW264.7 [2]) was 354 µM, the Activity (T-cell [11]) was 0.7% and the IC50 (RAW264.7 [3]) was 357 µM. For the same molecule, the IC50 [5] was 292 µM and the IC50 [9] was 389 µM.

For `COc1cc2c3c(c4cc(OC)c(OC)cc4c2cc1OC)[C@@H](O)[C@@H]1CCCN1C3`, the IC50 (RAW264.7 [2]) was 0.35 µM, the IC50 (RAW264.7 [3]) was 1.06 µM and the IC50 [5] was 0.37 µM. It also gave an Activity (T-cell [6]) of 29% and an IC50 [9] of 1.29 µM.

With `COc1cc2c3c(c4cc(OC)c(OC)cc4c2cc1OC)CN1CCCC1C3.O=C(O)c1ccccc1` (centres undefined) [TYLOPHORINE BENZOIC ACID SALT] the “inhibition (INH)” value (T-cell [10]) was 1%.

In the case of `COC(=O)CCCCCNCc1cc2cc(OC)c(OC)cc2c2cc(OC)c(OC)cc12`, the IC50 (RAW264.7 [2]) is reported as 227 µM, the Activity (T-cell [11]) is reported as 47% and the IC50 (RAW264.7 [3]) is reported as 515 µM. The IC50 [5] was 115 µM and the IC50 [9] was 213 µM.

With `COc1cc2c3c(c4cc(OC)c(OC)cc4c2cc1OC)[C@H](O)[C@H]1CCCN1C3` the IC50 (RAW264.7 [2]) was 0.817 µM, the IC50 (RAW264.7 [3]) was 1.16 µM and the IC50 [5] was 0.61 µM. The Activity (T-cell [6]) was 5% and the IC50 [9] was 0.965 µM.

Molecule `COC(=O)[C@@H]1CCCN1Cc1cc2cc(OC)c(OC)cc2c2cc(OC)c(OC)cc12` has an IC50 (RAW264.7 [2]) of 216 µM, an Activity (T-cell [11]) of 19% and an IC50 (RAW264.7 [3]) of 469 µM. For the same molecule, the IC50 [5] was 153 µM and the IC50 [9] was 275 µM.

In the case of `COc1cc2cc(CN3CCC[C@H]3C(=O)O)c3cc(OC)c(OC)cc3c2cc1OC`, the IC50 (RAW264.7 [2]) is reported as 200 µM, the Activity (T-cell [11]) is reported as 2% and the IC50 (RAW264.7 [3]) is reported as 418 µM. It also gave an IC50 [5] of 234 µM and an IC50 [9] of 231 µM.

In the case of `COc1cc2cc(CN3CCC[C@H]3CO)c3cc(OC)c(OC)cc3c2cc1OC`, the IC50 (RAW264.7 [2]) is reported as 307 µM, the Activity (T-cell [11]) is reported as 0.2% and the IC50 (RAW264.7 [3]) is reported as 422 µM. For the same molecule, the IC50 [5] was 265 µM and the IC50 [9] was 304 µM.

With `COc1cc2c3c(c4cc(OC)c(OC)cc4c2cc1OC)CN1CCC[C@H]1C3` [(S)-TYLOPHORINE] the inhibition at 0.1 µM (T-cell [10]) was 44%.

Work on `COc1cc2cc(CN3CCCCC3CO)c3cc(OC)c(OC)cc3c2cc1OC` (centres undefined) yielded an Activity (T-cell [12]) of 100%, an IC50 (RAW264.7 [2]) of 41 µM and an Activity (T-cell [11]) of 41%. For the same molecule, the Activity (T-cell [13]) was 40.42%, the IC50 (RAW264.7 [3]) was 513 µM and the IC50 [5] was 38 µM. It also gave an Activity (T-cell [14]) of 73.94%, an Activity (T-cell [8]) of 51.92% and an Activity (T-cell [15]) of 41.25%. It also gave an IC50 [9] of 92 µM.

`COc1cc(/C=C/C(=O)O)ccc1O.COc1cc2c3c(c4cc(OC)c(OC)cc4c2cc1OC)CN1CCCC1C3` (centres undefined) gave an IC50 (RAW264.7 [2]) of 0.135 µM, an IC50 (RAW264.7 [3]) of 0.093 µM and an IC50 [5] of 0.213 µM. For the same molecule, the Activity (T-cell [6]) was 0.8% and the IC50 [9] was 0.329 µM.

For `COc1cc2c3c(c4cc(OC)c(OC)cc4c2cc1OC)CN1CCCC1C3.O=C(O)c1cc(S(=O)(=O)O)ccc1O` (centres undefined), the IC50 (RAW264.7 [2]) was 0.283 µM, the IC50 (RAW264.7 [3]) was 0.16 µM and the IC50 [5] was 0.21 µM. It also gave an Activity (T-cell [6]) of 29% and an IC50 [9] of 0.16 µM.

In the case of `COc1cc2c3c(c4cc(OC)c(OC)cc4c2cc1OC)CN1CCCC1C3.O=C(O)c1ccc(O)cc1` (centres undefined) [TYLOPHORINE P-HYDROXYBENZOIC ACID SALT], the inhibition at 0.1 µM (T-cell [10]) is reported as 5%, the IC50 (RAW264.7 [2]) is reported as 0.511 µM and the IC50 (RAW264.7 [3]) is reported as 0.651 µM. For the same molecule, the IC50 [5] was 0.76 µM and the IC50 [9] was 0.972 µM.

Molecule `COc1cc2c3c(c4cc(OC)c(OC)cc4c2cc1OC)[C@@H](O)[C@H]1CCCN1C3` has an IC50 (RAW264.7 [2]) of 0.238 µM, an IC50 (RAW264.7 [3]) of 0.242 µM and an IC50 [5] of 0.133 µM. For the same molecule, the Activity (T-cell [6]) was 12% and the IC50 [9] was 0.783 µM.

`CC1(C)C2CC[C@]1(S(=O)(=O)O)C(=O)C2.COc1cc2c3c(c4cc(OC)c(OC)cc4c2cc1OC)CN1CCCC1C3` (centres undefined) showed an inhibition at 0.1 µM (T-cell [10]) of 2%, an IC50 (RAW264.7 [2]) of 0.027 µM and an IC50 (RAW264.7 [3]) of 0.033 µM. It also gave an IC50 [5] of 0.03 µM and an IC50 [9] of 0.338 µM.

In the case of `COc1cc2cc(C(=O)NCCCCCCO)c3cc(OC)c(OC)cc3c2cc1OC`, the IC50 (RAW264.7 [2]) is reported as 236 µM, the Activity (T-cell [11]) is reported as 7% and the IC50 (RAW264.7 [3]) is reported as 305 µM. It also gave an IC50 [5] of 251 µM and an IC50 [9] of 317 µM.

Molecule `COc1cc2c3c(c4cc(OC)c(OC)cc4c2cc1OC)CN1CCCC1C3.Nc1ccc(S(=O)(=O)O)cc1` (centres undefined) [TYLOPHORINE P-AMINOBENZENESULFONIC ACID SALT] has an inhibition at 0.1 µM (T-cell [10]) of 3%, an IC50 (RAW264.7 [2]) of 0.248 µM and an IC50 (RAW264.7 [3]) of 0.175 µM. For the same molecule, the IC50 [5] was 0.215 µM and the IC50 [9] was 0.193 µM.

Work on `COC(=O)CCCCCNC(=O)c1cc2cc(OC)c(OC)cc2c2cc(OC)c(OC)cc12` yielded an IC50 (RAW264.7 [2]) of 241 µM, an Activity (T-cell [11]) of 16% and an IC50 (RAW264.7 [3]) of 423 µM. For the same molecule, the IC50 [5] was 156 µM and the IC50 [9] was 257 µM.

For `COc1cc2c3c(c4cc(OC)c(OC)cc4c2cc1OC)CN1CCCC1C3.I` (centres undefined) [TYLOPHORINE HYDROIODIDE], the “inhibition (INH)” value (T-cell [10]) was 12%.

For `COc1cc2cc(CN3CCC(O)CC3)c3cc(OC)c(OC)cc3c2cc1OC`, the IC50 (RAW264.7 [2]) was 231 µM, the Activity (T-cell [11]) was 5% and the IC50 (RAW264.7 [3]) was 132 µM. It also gave an IC50 [5] of 265 µM and an IC50 [9] of 273 µM.
